# Measurements as given in the RNAGym collection of RNA variant scans (doi:10.1126/science.aae0568).
# This sample holds only a part of the variants without activity.
# B1: tRNA (parent)
# chain: GUUCCGUUGGCGUAAUGGUAACGCGUCUCCCUCCUAAGGAGAAGACUGCGGGUUCGAGUCCCGUACGGAACG
# Variants of: B1
# Assay: yeast fitness relative to wild type (ratio to wild type); higher = fitter; tRNA-Arg(CCU), competitive growth, 37 C, YPD
# Method in brief: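 Changes in genotype frequencies gave Darwinian fitness relative to wild type. Frequencies were read by 100-nucleotide paired-end sequencing of gene amplicons before and after pooled Saccharomyces cerevisiae strains, carrying tRNA-Arg(CCU) gene variants at the native locus, were competed in YPD at 37°C for 24 hours in six replicates. A genotype was kept only with ≥ 100 starting reads, and estimates < 0.5 were set to 0.5.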
row,Variant,yeast fitness
1,C5A C22G C27G A36U A40C A57U C66U,≤ 0.5
2,C5A U13A U35A U59C,0.661
3,C5G A20U G56A,0.572
4,C5A U8C U13C A40G C62U,≤ 0.5
5,C5G A14U G18A A21U A42G G56C,≤ 0.5
6,C5G A20U A57U,≤ 0.5
7,C5A G9A G41A U64A,≤ 0.5
8,C5G A20C,0.813
9,C5A C60U C61G,≤ 0.5
10,C5A C33G C34U,≤ 0.5
11,C5A C22U G39A A45C,≤ 0.5
12,C5A C27G U47C A70U,0.578
13,C5A U7G C29G C33U G44C A69C,≤ 0.5
14,C5A G52A G56A G58C,≤ 0.5
15,C4U U32A,0.712
16,C5G C11A A40C U64C,≤ 0.5
17,C5G A20G A65U,0.652
18,C5G A15G,0.819
19,C5A U16A A45G G50A G56A,≤ 0.5
20,C5G C11U G25C G52U,0.618
21,C5G A20U C30U,≤ 0.5
22,C5G C24U C27A G51C G56C,≤ 0.5
23,C5A C11U C34A A40U A42U C49A G50C A57C C66G,≤ 0.5
24,C5A U26G,0.785

row,Variant,yeast fitness
1,C5A U16C A45G G50A,≤ 0.5
2,C5A C29U A45C,0.546
3,C5G C24G C30G C31U U35A A36U G44A C60U A70C,≤ 0.5
4,C5A U7C C49A A69C,≤ 0.5
5,C5A A21U C24U C27G A70G,≤ 0.5
6,C5A C11G A21U,0.505
7,C5A C24G A36G A65U,≤ 0.5
8,C5A U32C A36G,0.53
9,C5A A14U A21G G52A,0.533
10,C5G A36U G41A,≤ 0.5
11,C5G C11G A14U A15U A69C,≤ 0.5
12,C5G A14U U16C G18C U32A G58A,0.542
13,C5G A15C G58A G67C,≤ 0.5
14,C5G A14U A43U U54C,0.666
15,C5G A21G U32C C49G A65G,0.553
16,C5G A14G G17A U32C G56C A69U,≤ 0.5
17,C5A C11G G51A,0.538
18,C5G C27U G41C C61U C66G,≤ 0.5
19,C5G A14C C29A C31G,0.529
20,C5A G25C C66G,≤ 0.5
21,C5A U16A U35C A45G G50A,≤ 0.5
22,C5A G6C G10A A42C,≤ 0.5
23,C5A G9A G10A A20G,≤ 0.5
24,C5A A14U U53A,≤ 0.5

row,Variant,yeast fitness
1,C5A C60G,0.551
2,C5A A69U,0.917
3,C5A C11G C30U A36C A42G C61G,≤ 0.5
4,C5G C11G C34U,0.576
5,C5A C46A G56C G68A A70G,≤ 0.5
6,C5A G18C C46U,0.557
7,C5A G17A C66U,0.587
8,C5A A36G C66U,0.655
9,C5A C33U G67A,0.593
10,C5A G6A U7A A43U G44A C46A,0.691
11,C5G C30A A36G,0.568
12,C5A C11G G41C C49U,≤ 0.5
13,C5A C31G A40G,0.529
14,C5A C24U A37G A40G A42U C49U,≤ 0.5
15,C5A A15G C24U C29U C30G U35G,≤ 0.5
16,C5A G25C G56C,≤ 0.5
17,C5A U19G A43U,0.656
18,C5G A37U C55G C61G C66G,0.623
19,C5A U59A A69G,≤ 0.5
20,C5G A15U U28C,≤ 0.5
21,C5A A14U A15C C24G U26A,0.78
22,C5G A42G,0.701
23,C5G A15U U53A,≤ 0.5
24,C5A A14U C31G G63A,≤ 0.5

row,Variant,yeast fitness
1,C5G A15U C29G,≤ 0.5
2,C5G A42G C49G A70U,≤ 0.5
3,C5A U16G A20G C29G,0.601
4,C5G A36U G41A A65U,0.549
5,C5G C11A A20C C29U,≤ 0.5
6,C5A G17A A36G,≤ 0.5
7,C5A U13G,0.841
8,C5A U54A C55G A65C,≤ 0.5
9,C5A U16A A45G G50A,0.529
10,C5G A43U C66U A69U,≤ 0.5
11,C5G A20C C22U C24U C55U,≤ 0.5
12,C5A A14G C31U C34U C60G G63A,≤ 0.5
13,C5G C30G A65C C66U,≤ 0.5
14,C5A A14U U53A U59G,0.597
15,C5G A20U G25A C31U G41A C55G,≤ 0.5
16,C5A G17C A42C A57C,≤ 0.5
17,C5A G50A G68C,≤ 0.5
18,C4U U35C,0.715
19,C4U U35A,0.659
20,C5G A15U G63A,0.551
21,C5G A40C,0.638
22,C5A C24U A37G A40G A42U C49U G67C A70G,≤ 0.5
23,C5A C60G C61G,0.544
24,C5A C29G C61A,≤ 0.5

row,Variant,yeast fitness
1,C5A A14U G50A A57U A70G,≤ 0.5
2,C5A A65C,0.839
3,C5G C29U A42C C55U,≤ 0.5
4,C5A A20U C29A,≤ 0.5
5,C5G A21C A45G A57G G68A,≤ 0.5
6,C5A G25A C33G C46A C66A,≤ 0.5
7,C5A A70G,0.922
8,C5G A14U C27U A42U A43U U47C,≤ 0.5
9,C5G A14U A21G G23A C31U G63C U64A C66G,≤ 0.5
10,C5A C30U G52A,≤ 0.5
11,C5A G12A G18A,≤ 0.5
12,C5G C29U G39A G58C A69U,≤ 0.5
13,C5G A20G A37G C46G A57C,≤ 0.5
14,C5G C11G A15U U54C C61G A70C,≤ 0.5
15,C5A A14U C27U C49G A57G,≤ 0.5
16,C5G C29A A36G A42C G44A C49U C60U,≤ 0.5
17,C5G A21C U54A A57G,≤ 0.5
18,C5A U8C C11U C31A A37U G67C,≤ 0.5
19,C5A A36C A69C,0.539
20,C5A G18C U35G A57C U64A,≤ 0.5
21,C5A C29G A43G,≤ 0.5
22,C5G A36U C46G C62A A69C,≤ 0.5
23,C5G A14C U16A C30U G38C G41C C46G,≤ 0.5
24,C5A C33A G39C G51C C62U A69C,≤ 0.5

row,Variant,yeast fitness
1,C5G C29G G41C,≤ 0.5
2,C5G C22U U26A A65U,≤ 0.5
3,C5A G18C G48C A65C,≤ 0.5
4,C5A C22U U35C C49U C66U,≤ 0.5
5,C5A G23C C62U A69U,≤ 0.5
6,C5G C11G C31G,≤ 0.5
7,C5A U28C U35C C66U,≤ 0.5
8,C5A C11G C27U G41C,≤ 0.5
9,C5A A40U G67C,0.627
10,C5A C31G U47A,0.745
11,C5G A20G C62U C66G,0.663
12,C5A C33G,0.698
13,C5G A36U C66U,≤ 0.5
14,C5G A20G A40G G44A C46G C60G C61U G63A,≤ 0.5
15,C5A G17A A43U C55U,≤ 0.5
16,C5A G10C G12A G23A,≤ 0.5
17,C5G A14U G18A A21U A42G C62U A65C,≤ 0.5
18,C5A C30U A40U,0.621
19,C5A C27U C31G A43C C49G G52C U59A,≤ 0.5
20,C5A C11A C30U C31A G58A G67C,0.548
21,C5A A14U A21C C61U,≤ 0.5
22,C5G A21G,0.997
23,C5G C27U C46U,0.754
24,C5A U19G,0.731

row,Variant,yeast fitness
1,C5G C30G,0.523
2,C5A C29A C34G G68C,≤ 0.5
3,C5A U16G A21C C24U C30A U59G,≤ 0.5
4,C5A G58C C60A A70C,≤ 0.5
5,C5G C11U C22A,≤ 0.5
6,C5G A36C A42G C55U C62G A69U,≤ 0.5
7,C5A U19A G68C,0.539
8,C5G A43U U64C,0.703
9,C5A C11G G48C,≤ 0.5
10,C5A A36U,0.678
11,C5A A36C,0.608
12,C5A C24G U26A C29G U32A G48A C66G G67U,≤ 0.5
13,C5A G23C A65G,0.532
14,C5A G51C G63C A65C A70U,≤ 0.5
15,C5A C33G C34A A40C C55U A65C,≤ 0.5
16,C5G C27U A57U,≤ 0.5
17,C5A C60U A70G,≤ 0.5
18,C5G C29U U54G C60G C62U,≤ 0.5
19,C5A A20C C29U C34A C46A G50A A57U C66U,≤ 0.5
20,C5A C11G G51A C61U,≤ 0.5
21,C5G A15C U32C C46U U53G,≤ 0.5
22,C5G A43U C61G,≤ 0.5
23,C5G C11G A15C A65C,≤ 0.5
